Measurements published in ChEMBL document CHEMBL1122545, “N2-(4-Substituted-2,6-dichlorophenyl)-N1,N1-dimethylformamidines as antihypertensive and diuretic agents” (J Med Chem, 1984).

What was measured:
Rattus norvegicus [1] = assay: Antihypertensive activity in SH rats, and mean arterial blood pressure was reported at a dose of 25 mg/Kg; type: functional, Artery
Outline: (§1)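 Male SH rats (Okamoto strain), 16 weeks old, dosed orally by gavage with compound dispersed in 3% starch in normal saline at 2 mL/kg. Oral normal saline load, then individual metabolism cages; 0-5 h urine collected, Na+ and K+ measured by flame photometry. Rats redosed at 24 h without the saline load. MABP and HR taken by femoral arterial puncture under local anesthetic 4 h after the second dose.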

[2] = Diuretic activity was determined expressed as Na+(sodium) excreted in milli equivalents was reported for a duration of 5 hours after administration of a dose of 25 mg/Kg; type: ADME, Urine; conditions: in vivo; outline: as §1
Rattus norvegicus [3] = assay: Antihypertensive activity determined as heart rate in SH rats, was reported at a dose of 25 mg/Kg; type: functional; outline: as §1
Rattus norvegicus [4] = assay: Diuretic activity was determined in SH rats expressed as K(+) (potassium) excreted in milli equivalents was reported for a duration of 5 hours after administration of a dose of 25 mg/Kg; type: ADME, organism-based, Urine; conditions: in vivo; outline: as §1
[5] = Diuretic activity was determined expressed as volume of urine excreted in mL was reported at a dose of 25 mg/Kg; type: ADME; conditions: in vivo; outline: as §1

Cc1cc(N(C)C)ccc1CNc1cc(Cl)c(/N=C/N(C)C)c(Cl)c1
MABP (Rattus norvegicus [1]): 138 mmHg | Diuretic activity [2]: 2.59 m equiv | HR (Rattus norvegicus [3]): 270 beats min-1 | Diuretic activity (Rattus norvegicus [4]): 0.6 m equiv | Diuretic activity [5]: 25.5 mL
